FXIa inh: inhibitors of human coagulation factor XIa; P03951; purified FXIa, Boc-Glu-Ala-Arg-AMC fluorogenic substrate; inhibition, % at 5 µM; actives 0.14% (n = 220,000); AID 798;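 active means inhibition of at least 40%; inactive means inhibition below 40%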;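 further: fluorescence of freed AMC excited at 355 nm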
hK5 inh: inhibitors of human kallikrein 5; Q9Y337; recombinant hK5, fluorogenic AMC substrate cleavage; inhibition, % at 5 µM; actives 0.59% (n = 210,000); AID 873;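 active means inhibition of 40% or more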
Calpain2 inh: blocks pig calpain II enzyme activity; inhibition, % at 16 µM; actives 0.37% (n = 220,000); purified calpain II, fluorogenic peptide substrate, 30 min; AID 1236;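 active means inhibition above about 50%, limit read from the data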
FXIIa inh: factor XIIa (human) inhibition. purified FXIIa, Boc-QGR-AMC fluorogenic substrate, 2 h. inhibition, % at 5 µM. actives 0.3% (n = 220,000). AID 800; in the data active means inhibition above about 40%
thrombin 1536: blocks human thrombin protease activity; P00734; alpha-thrombin, Boc-VPR-AMC fluorogenic substrate cleavage; inhibition, % at 5 µM; actives 0.26% (n = 220,000); AID 1046;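 active means inhibition at or above 40%; inactive means inhibition below 40%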
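System – human alpha-thrombin · Medium – pH 7.5 Tris (50 mM) with NaCl 150 mM, Tween 20 0.05% · Compound – single-point dosing at 5 µM, 0.2% DMSO · Incubation – enzyme reaction carried out at room temperature · Technique – fluorescence of released AMC, ex 355 nm, em 460 nm · Read-out basis – % inhibition of thrombin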
Of the large screens only hits and unclear results are named; the others gave an inactive call. This is a sample that favours compounds with a hit; in the whole collection about 1.4% have one here.

COP(=S)(OC)SCN1C(=O)c2ccccc2C1=O	none
CC1CC(NC(=O)C2C3CCC(O3)C2C(=O)O)CC(C)(C)C1 (stereo not drawn)	FXIIa inh 46
CCC(=O)Nc1cc(C(=O)N2CCC3(CC2)OCCO3)ccc1S(=O)(=O)c1ccc(C)cc1	none
O=C(C1CCC(=O)N1C1CCCCC1)N1CCC2(CC1)OCCO2 (stereo not drawn)	Calpain2 inh 59
COc1ccc(NC(=O)c2cc([N+](=O)[O-])ccc2N2CCNCC2)cc1	hK5 inh 51
O=C(CNC1CCCCC1)N1CCC2(CC1)OCCO2	none
O=C1CCCN1c1ccc(S(=O)(=O)O)cc1 (tested in a mixture with another compound)	none
CC(=O)c1ccccc1NC(=O)C1C2CCC(O2)C1C(=O)O (stereo not drawn)	none
Cn1nnc(CC[N+](C)(C)C)n1	FXIa inh 56, thrombin 1536 43

Source: PubChem BioAssay (several laboratories)
